Converted amounts (≈) assume the structure as drawn.
Tests used:
Type in all cases: functional
Streptococcus pneumoniae [1] = test: Antimicrobial activity against penicillin-resistant Streptococcus pneumoniae by agar dilution method
How it was run: (§1)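 Agar dilution MIC on Mueller-Hinton agar with 5% sheep blood, inocula 10^4 CFU/spot; amoxicillin-clavulanate combined 1:2; S. pneumoniae ATCC 49619 quality control each run.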

Streptococcus pneumoniae [2] = test: Antimicrobial activity against penicillin-intermediate Streptococcus pneumoniae by agar dilution method
Streptococcus pneumoniae [3] = test: Antimicrobial activity against penicillin-susceptible Streptococcus pneumoniae by agar dilution method
Streptococcus pneumoniae [4] = test: Antimicrobial activity against Streptococcus pneumoniae 19A by agar dilution method; how it was run: as §1
Streptococcus pneumoniae [5] = test: Antimicrobial activity against Streptococcus pneumoniae isolate 3260 by agar dilution method
Streptococcus pneumoniae [6] = test: Antimicrobial activity against Streptococcus pneumoniae 7 by time-kill analysis
How it was run: (§2)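 Time-kill in cation-adjusted Mueller-Hinton broth with 5% lysed horse blood; inocula 5 × 105 to 5 × 10^6 CFU/ml; drugs at MIC, 2× and 4× MIC; 35°C shaking water bath; viable counts at 0, 3, 6, 12, 24 h. Bactericidal = ≥3 log10 CFU/ml (99.9%) drop from original inoculum; 90%/99%/99.9% killing scored per strain.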

Streptococcus pneumoniae [7] = test: Antimicrobial activity against Streptococcus pneumoniae isolate 3282 by agar dilution method
Streptococcus pneumoniae [8] = test: Antimicrobial activity against Streptococcus pneumoniae isolate 3481 by agar dilution method; how it was run: as §1
Streptococcus pneumoniae [9] = test: Antimicrobial activity against Streptococcus pneumoniae isolate 3681 by agar dilution method; how it was run: as §1
Streptococcus pneumoniae [10] = test: Antimicrobial activity against Streptococcus pneumoniae isolate 3374 by agar dilution method; how it was run: as §1
Streptococcus pneumoniae [11] = test: Antimicrobial activity against Streptococcus pneumoniae isolate 37 by agar dilution method; how it was run: as §1
Streptococcus pneumoniae [12] = test: Antimicrobial activity against Streptococcus pneumoniae isolate 1564 by agar dilution method
Streptococcus pneumoniae [13] = test: Antimicrobial activity against Streptococcus pneumoniae isolate 1394 by agar dilution method
Streptococcus pneumoniae [14] = test: Antimicrobial activity against Streptococcus pneumoniae isolate 1055 by agar dilution method
Streptococcus pneumoniae [15] = test: Antimicrobial activity against Streptococcus pneumoniae 9 by time-kill analysis
How it was run: as §2, with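 “12 and” for “12,”, “if” for “=”, “reduction” for “drop”, “90% and 99%” for “90%/99%/99.9%”, “also scored.” for “scored per strain.”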

Streptococcus pneumoniae [16] = test: Antimicrobial activity against Streptococcus pneumoniae 2 by time-kill analysis; how it was run: as §2
Streptococcus pneumoniae [17] = test: Antimicrobial activity against Streptococcus pneumoniae isolate 3587 by agar dilution method
Streptococcus pneumoniae [18] = test: Antimicrobial activity against Streptococcus pneumoniae 11 by time-kill analysis; how it was run: as §2
Streptococcus pneumoniae [19] = test: Antimicrobial activity against Streptococcus pneumoniae isolate 3346 by agar dilution method
Streptococcus pneumoniae [20] = test: Antimicrobial activity against Streptococcus pneumoniae isolate 2880 by agar dilution method; how it was run: as §1
Streptococcus pneumoniae [21] = test: Antimicrobial activity against Streptococcus pneumoniae 5 by time-kill analysis
How it was run: as §2, with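 “12 and” for “12,”, “if” for “=”, “reduction” for “drop”, “90% and 99%” for “90%/99%/99.9%”, “also scored.” for “scored per strain.”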

Streptococcus pneumoniae [22] = test: Antimicrobial activity against Streptococcus pneumoniae isolate 1146 by agar dilution method; how it was run: as §1
Streptococcus pneumoniae [23] = test: Antimicrobial activity against Streptococcus pneumoniae 4 by time-kill analysis; how it was run: as §2
Streptococcus pneumoniae [24] = test: Antimicrobial activity against Streptococcus pneumoniae 1 by time-kill analysis
How it was run: as §2, with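 “12 and” for “12,”, “if” for “=”, “reduction” for “drop”, “90% and 99%” for “90%/99%/99.9%”, “also scored.” for “scored per strain.”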

Streptococcus pneumoniae [25] = test: Antimicrobial activity against Streptococcus pneumoniae isolate 24 by agar dilution method
Streptococcus pneumoniae [26] = test: Antimicrobial activity against Streptococcus pneumoniae isolate 1384 by agar dilution method; how it was run: as §1
Streptococcus pneumoniae [27] = test: Antimicrobial activity against Streptococcus pneumoniae isolate 1397 by agar dilution method; how it was run: as §1
Streptococcus pneumoniae [28] = test: Antimicrobial activity against Streptococcus pneumoniae isolate 3275 by agar dilution method; how it was run: as §1
Streptococcus pneumoniae [29] = test: Antimicrobial activity against Streptococcus pneumoniae 3 by time-kill analysis; how it was run: as §2
Streptococcus pneumoniae [30] = test: Antimicrobial activity against Streptococcus pneumoniae isolate 4755 by agar dilution method; how it was run: as §1
Streptococcus pneumoniae [31] = test: Antimicrobial activity against Streptococcus pneumoniae isolate 2688 by agar dilution method; how it was run: as §1
Streptococcus pneumoniae [32] = test: Antimicrobial activity against Streptococcus pneumoniae isolate 2686 by agar dilution method; how it was run: as §1
Streptococcus pneumoniae [33] = test: Antimicrobial activity against Streptococcus pneumoniae isolate 3458 by agar dilution method
Streptococcus pneumoniae [34] = test: Antimicrobial activity against Streptococcus pneumoniae isolate 4747 by agar dilution method; how it was run: as §1
Streptococcus pneumoniae [35] = test: Antimicrobial activity against Streptococcus pneumoniae isolate 2617 by agar dilution method; how it was run: as §1
Streptococcus pneumoniae [36] = test: Antimicrobial activity against Streptococcus pneumoniae isolate 3412 by agar dilution method; how it was run: as §1
Streptococcus pneumoniae [37] = test: Antimicrobial activity against Streptococcus pneumoniae 8 by time-kill analysis; how it was run: as §2
Streptococcus pneumoniae [38] = test: Antimicrobial activity against Streptococcus pneumoniae isolate 3455 by agar dilution method
Streptococcus pneumoniae [39] = test: Antimicrobial activity against Streptococcus pneumoniae isolate 1424 by agar dilution method; how it was run: as §1
Streptococcus pneumoniae [40] = test: Antimicrobial activity against Streptococcus pneumoniae 10 by time-kill analysis; how it was run: as §2
Streptococcus pneumoniae [41] = test: Antimicrobial activity against Streptococcus pneumoniae isolate 33 by agar dilution method; how it was run: as §1
Streptococcus pneumoniae [42] = test: Antimicrobial activity against Streptococcus pneumoniae 6 by time-kill analysis; how it was run: as §2
Streptococcus pneumoniae [43] = test: Antimicrobial activity against Streptococcus pneumoniae isolate 3791 by agar dilution method; how it was run: as §1
Streptococcus pneumoniae [44] = test: Antimicrobial activity against Streptococcus pneumoniae isolate 3263 by agar dilution method
Streptococcus pneumoniae [45] = test: Antimicrobial activity against Streptococcus pneumoniae isolate 1147 by agar dilution method; how it was run: as §1
Streptococcus pneumoniae [46] = test: Antimicrobial activity against Streptococcus pneumoniae isolate 2874 by agar dilution method; how it was run: as §1
Streptococcus pneumoniae [47] = test: Antimicrobial activity against Streptococcus pneumoniae 12 by time-kill analysis; how it was run: as §2

Question: What does the source list for `C[C@H]1COc2c(N3CCN(C)CC3)c(F)cc3c(=O)c(C(=O)O)cn1c23.C[C@H]1COc2c(N3CCN(C)CC3)c(F)cc3c(=O)c(C(=O)O)cn1c23.O` [LEVOFLOXACIN]?
Answer: MIC50 (Streptococcus pneumoniae [1]): 1 µg/mL; MIC90 (Streptococcus pneumoniae [1]): 4 µg/mL; MIC50 (Streptococcus pneumoniae [2]): 1 µg/mL; MIC90 (Streptococcus pneumoniae [2]): 2 µg/mL; MIC50 (Streptococcus pneumoniae [3]): 1 µg/mL; MIC90 (Streptococcus pneumoniae [3]): 16 µg/mL; MIC50 (Streptococcus pneumoniae [4]): 2 µg/mL; MIC90 (Streptococcus pneumoniae [4]): 2 µg/mL

Question: How did the MIC (Streptococcus pneumoniae [5]) turn out when `C=CC1=C(C(=O)O)N2C(=O)[C@@H](NC(=O)/C(=N\O)c3csc(N)n3)[C@H]2SC1` [CEFDINIR] was run?
Answer: The MIC was 8 µg/mL (≈ 20.2 µM).

Question: And the MIC (Streptococcus pneumoniae [6])?
Answer: The MIC was 4 µg/mL (≈ 10.1 µM).

Question: What about the MIC (Streptococcus pneumoniae [7]) of the same molecule?
Answer: The MIC was 8 µg/mL (≈ 20.2 µM).

Question: And the MIC (Streptococcus pneumoniae [8])?
Answer: Its MIC is 4 µg/mL (≈ 10.1 µM).

Question: What about the MIC (Streptococcus pneumoniae [9]) of the same molecule?
Answer: Its MIC is 8 µg/mL (≈ 20.2 µM).

Question: And the MIC50 (Streptococcus pneumoniae [1])?
Answer: The MIC50 was 8 µg/mL (≈ 20.2 µM).

Question: And the MIC90 (Streptococcus pneumoniae [1])?
Answer: Its MIC90 is 8 µg/mL (≈ 20.2 µM).

Question: And the MIC (Streptococcus pneumoniae [10])?
Answer: Its MIC is 4 µg/mL (≈ 10.1 µM).

Question: What about the MIC (Streptococcus pneumoniae [11]) of the same molecule?
Answer: Its MIC is 4 µg/mL (≈ 10.1 µM).

Question: And the MIC (Streptococcus pneumoniae [12])?
Answer: Its MIC is 32 µg/mL (≈ 80.9 µM).

Question: And the MIC (Streptococcus pneumoniae [13])?
Answer: Its MIC is 8 µg/mL (≈ 20.2 µM).

Question: What about the MIC (Streptococcus pneumoniae [14]) of the same molecule?
Answer: The MIC was 8 µg/mL (≈ 20.2 µM).

Question: And the MIC (Streptococcus pneumoniae [15])?
Answer: The MIC was 1 µg/mL (≈ 2.53 µM).

Question: And the MIC (Streptococcus pneumoniae [16])?
Answer: Its MIC is 0.06 µg/mL (≈ 0.152 µM).

Question: And the MIC (Streptococcus pneumoniae [17])?
Answer: Its MIC is 8 µg/mL (≈ 20.2 µM).

Question: What about the MIC (Streptococcus pneumoniae [18]) of the same molecule?
Answer: The MIC was 4 µg/mL (≈ 10.1 µM).

Question: And the MIC50 (Streptococcus pneumoniae [2])?
Answer: Its MIC50 is 0.5 µg/mL (≈ 1.26 µM).

Question: And the MIC90 (Streptococcus pneumoniae [2])?
Answer: Its MIC90 is 4 µg/mL (≈ 10.1 µM).

Question: And the MIC (Streptococcus pneumoniae [19])?
Answer: The MIC was 8 µg/mL (≈ 20.2 µM).

Question: And the MIC (Streptococcus pneumoniae [20])?
Answer: Its MIC is 4 µg/mL (≈ 10.1 µM).

Question: And the MIC (Streptococcus pneumoniae [21])?
Answer: The MIC was 8 µg/mL (≈ 20.2 µM).

Question: What about the MIC (Streptococcus pneumoniae [22]) of the same molecule?
Answer: Its MIC is 8 µg/mL (≈ 20.2 µM).

Question: And the MIC (Streptococcus pneumoniae [23])?
Answer: Its MIC is 16 µg/mL (≈ 40.5 µM).

Question: What about the MIC (Streptococcus pneumoniae [24]) of the same molecule?
Answer: The MIC was 0.12 µg/mL (≈ 0.303 µM).

Question: What about the MIC (Streptococcus pneumoniae [25]) of the same molecule?
Answer: Its MIC is 4 µg/mL (≈ 10.1 µM).

Question: And the MIC (Streptococcus pneumoniae [26])?
Answer: Its MIC is 8 µg/mL (≈ 20.2 µM).

Question: And the MIC50 (Streptococcus pneumoniae [3])?
Answer: The MIC50 was 0.06 µg/mL (≈ 0.152 µM).

Question: What about the MIC90 (Streptococcus pneumoniae [3]) of the same molecule?
Answer: The MIC90 was 0.125 µg/mL (≈ 0.316 µM).

Question: What about the MIC (Streptococcus pneumoniae [27]) of the same molecule?
Answer: Its MIC is 4 µg/mL (≈ 10.1 µM).

Question: What about the MIC (Streptococcus pneumoniae [28]) of the same molecule?
Answer: Its MIC is 2 µg/mL (≈ 5.06 µM).

Question: And the MIC (Streptococcus pneumoniae [29])?
Answer: Its MIC is 0.5 µg/mL (≈ 1.26 µM).

Question: What about the MIC (Streptococcus pneumoniae [30]) of the same molecule?
Answer: Its MIC is 4 µg/mL (≈ 10.1 µM).

Question: What about the MIC (Streptococcus pneumoniae [31]) of the same molecule?
Answer: The MIC was 16 µg/mL (≈ 40.5 µM).

Question: And the MIC (Streptococcus pneumoniae [32])?
Answer: Its MIC is 8 µg/mL (≈ 20.2 µM).

Question: And the MIC (Streptococcus pneumoniae [33])?
Answer: The MIC was 8 µg/mL (≈ 20.2 µM).

Question: What about the MIC (Streptococcus pneumoniae [34]) of the same molecule?
Answer: Its MIC is 4 µg/mL (≈ 10.1 µM).

Question: What about the MIC (Streptococcus pneumoniae [35]) of the same molecule?
Answer: Its MIC is 4 µg/mL (≈ 10.1 µM).

Question: What about the MIC (Streptococcus pneumoniae [36]) of the same molecule?
Answer: Its MIC is 4 µg/mL (≈ 10.1 µM).

Question: What about the MIC (Streptococcus pneumoniae [37]) of the same molecule?
Answer: The MIC was 16 µg/mL (≈ 40.5 µM).

Question: What about the MIC (Streptococcus pneumoniae [38]) of the same molecule?
Answer: The MIC was 8 µg/mL (≈ 20.2 µM).

Question: And the MIC (Streptococcus pneumoniae [39])?
Answer: Its MIC is 8 µg/mL (≈ 20.2 µM).

Question: And the MIC (Streptococcus pneumoniae [40])?
Answer: The MIC was 0.25 µg/mL (≈ 0.632 µM).

Question: What about the MIC (Streptococcus pneumoniae [41]) of the same molecule?
Answer: The MIC was 8 µg/mL (≈ 20.2 µM).

Question: And the MIC (Streptococcus pneumoniae [42])?
Answer: The MIC was 1 µg/mL (≈ 2.53 µM).

Question: And the MIC (Streptococcus pneumoniae [43])?
Answer: The MIC was 8 µg/mL (≈ 20.2 µM).

Question: And the MIC (Streptococcus pneumoniae [44])?
Answer: The MIC was 8 µg/mL (≈ 20.2 µM).

Question: What about the MIC (Streptococcus pneumoniae [45]) of the same molecule?
Answer: Its MIC is 8 µg/mL (≈ 20.2 µM).

Question: And the MIC (Streptococcus pneumoniae [46])?
Answer: The MIC was 8 µg/mL (≈ 20.2 µM).

Question: What about the MIC (Streptococcus pneumoniae [47]) of the same molecule?
Answer: The MIC was 4 µg/mL (≈ 10.1 µM).

Source: ChEMBL document CHEMBL1649446, “Comparative antipneumococcal activities of sulopenem and other drugs” (2009)
